Sampled rows, rich in hits. Any-hit rate of the full collection: about 0.89%.
T cell HTS – modulators of CD8 T cell-vesicle binding, primary screen, mouse 2C CD8+ T cells, flow cytometry | 2C CD8+ T cell-vesicle binding; stronger effect = lower value | 0.068% of 330,000 active | response (vesicle binding), % at 7 µM | AID 2052, 2009;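 active means response, share of CD8 T cells binding vesicles, and their 90th percentile fluorescence all below set limits, cut at about 80% in these data, passing the limit was not always enough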;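 further: values below 100% mean blocked vesicle binding to the CD8+ T cells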
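Test system: purified 2C TCR transgenic mouse naive CD8+ T cells. Probe or stimulus: QL9-peptide-loaded Drosophila micro-vesicles bearing Ld, ICAM-1 and B7-1. Incubation: binding step 1.5 h, 37 °C, antibody labelling 20 min, ice. Measured by: flow cytometry of vesicle-bound cells.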
NTR1 agonist – agonists of human NTR1, primary screen, imaging, U2OS cells, beta-arrestin-GFP, high content; NTR1-U2OS beta-arrestin-GFP spot imaging, agonist mode; activation, % at 20 µM; 0.17% of 330,000 active;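 active means activation at or above 40% of the spot to cytoplasm intensity ratio, with at least 20 cells analyzed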;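 further: 0% = DMSO without peptide and 100% = 100 nM NTR1 peptide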
Target sequence (P30989 whole entry, looked up): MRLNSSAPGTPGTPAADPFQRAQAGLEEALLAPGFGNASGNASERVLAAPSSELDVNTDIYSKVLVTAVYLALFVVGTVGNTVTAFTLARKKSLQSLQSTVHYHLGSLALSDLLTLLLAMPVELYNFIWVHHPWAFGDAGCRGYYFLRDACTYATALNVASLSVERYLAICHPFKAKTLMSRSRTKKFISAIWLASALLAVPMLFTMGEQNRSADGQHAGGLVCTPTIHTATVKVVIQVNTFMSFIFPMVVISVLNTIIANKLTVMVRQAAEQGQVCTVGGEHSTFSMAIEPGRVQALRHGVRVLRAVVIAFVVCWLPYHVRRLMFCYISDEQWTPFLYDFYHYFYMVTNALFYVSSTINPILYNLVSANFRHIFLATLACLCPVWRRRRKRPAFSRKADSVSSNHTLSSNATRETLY
V-ATPase pH – regulators of yeast V-ATPase proton pumping, primary screen, pHLuorin cytosolic pH fluorescence | S. cerevisiae | response, % at 10 µM | 0.37% of 350,000 active | AID 504577, 2011; in the data active means response mostly above about 7.3%, no sharp cut-off; inactive means mostly below about 5.4%; further: actives read high
Arr AP2 block – inhibitors of beta-arrestin/AP2 binding, primary screen, biochemical, GPCR trafficking, flow cytometry; inhibition, % at 10 µM; AID 504490, 2011; 0.31% of 340,000 active; FITC-arrestin peptide / GST-AP2 beads; AP2 beta2 appendage carries R879A mutation;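 active means inhibition above a set limit, near 3 SD of compounds lacking own fluorescence, cut at about 54% in these data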;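 further: plate controls were DMSO wells for no effect and 5 µM unlabelled arrestin peptide for full effect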
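Measured by: flow cytometry, FL1 (488/535 nm); Material: AP2 appendage R879A on GSH beads; Evaluation: percent response; Timing: pre-incubation 12 min, peptide binding 1 h, room temperature; Also added: 50 nM FITC-arrestin peptide; Medium: PBS with 0.05% Tween 20 and 0.1% BSA.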
MIN6 prolif-1 – inducers of MIN6 beta-cell proliferation, primary screen, ATP luminescence, uHTS; MIN6 cells proliferation, ATPlite luminescence, 48 h; cells starved in 0.2% serum; 100% = growth in 10% serum; proliferation, % at 10 µM; 0.29% of 330,000 active;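 active means compounds whose signal lies at least 3.5 SD above the mean of all wells on their plate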;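 further: 0% = DMSO-treated cells in low-serum medium and 100% = 10% serum control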
Xi reactivation – activators of inactive X chromosome reactivation, primary screen, imaging, XiGFP fibroblasts, GFP high-content imaging, set 2; XiGFP mouse fibroblasts, % GFP-positive cells imaging, 3 d; cells co-treated with 5-aza-dC sensitizer; scaled so ellipticine positive control = 100%; 0.055% of 360,000 active; activation, % at 7.58 µM;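 active means mean normalized replicate activation at least 10% and every replicate at or above 10%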;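 further: 0% = median of on-plate neutral control wells and 100% = ellipticine 6 µM median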
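Material: SV40-immortalized XiGFP fibroblast cells, line 68-5-11 | Buffer or medium: DMEM containing 5-aza-dC | Dosing: One concentration, pinned | Times: 3 d treatment, 15 min room-temperature fixation | Controls: Ellipticine 6 µM positive control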
MIN6 prolif-2 – inducers of beta-cell proliferation in MIN6, confirmation, MIN6 cells, mouse. shares compounds with MIN6 prolif-1. ATPlite luminescence, 48 h; cells kept in 0.2% serum; scaled between 0.2% and 10% serum. proliferation increase, % at 50 µM. 920 tested, under 10 active;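 active means proliferation increase above 40% at any of the four tested concentrations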
Starred values were filed as active, the others as inactive; x = not tested or not shown.

SMILES | T cell HTS | NTR1 agonist | V-ATPase pH | Arr AP2 block | MIN6 prolif-1 | Xi reactivation | MIN6 prolif-2
CCCCN(CC)C(=O)c1cc2c(=O)n3cccc(C)c3nc2s1 | 168 | 5 | -2 | 13 | 11* | 0 | -6
COc1ccc(CNC(=O)C[C@H]2C=C[C@@H](NS(=O)(=O)c3cccc(OC)c3)[C@@H](CO)O2)cc1 | x | x | x | x | x | 0 | x
COc1cc2[nH]c(=O)n(CCCCCC(=O)NC3CCCC3)c(=O)c2cc1OC | 301 | 3 | 3 | 5 | 5.7* | 0 | -2
COc1ccc2c3c(n(C)c2c1)[C@@H](CO)N(C(=O)c1cccc(F)c1)CC31CCN(CC2CC2)CC1 | x | x | x | x | x | 0 | x
CC1(C)CN(c2ccc(C(=O)c3ccccc3)cc2)C1=O | 299 | 0 | 1 | 5 | 7.8* | 0 | -1
Cc1cc(C)n(-c2nc(NC(C)C)nc(NC(C)C)n2)n1 | 189 | 2 | -3 | 7 | -3 | x | x
CC1Nc2ncnc(N3CCN(c4ccccn4)CC3)c2N(Cc2ccccc2)C1=O (centres undefined) | 268 | 0 | 2 | -7 | -5 | 0 | x
O=C(NCc1ccc2c(c1)OCO2)c1ccc2snnc2c1 | 139 | 1 | -2 | 0 | 8.2* | x | 0
CCN(CC)S(=O)(=O)c1cccc(-c2nnc(SCC(=O)c3cc(C)n(C)c3C)o2)c1 | 169 | 6 | -4 | -2 | 12* | x | 1
O=C(N[C@@H]1CC[C@H](CCNC(=O)C2CCC2)O[C@H]1CO)c1ccccn1 | x | x | x | x | x | -1 | x
Cc1ccc(C(=O)C2CCN(C(=O)c3ccc(C)cc3)CC2)cc1 | 227 | 1 | -6 | 11 | 2 | 0 | x
COc1ccc(C(C(=O)NCc2ccccc2)N(C(=O)c2snc(C(N)=O)c2N)c2ccccc2OC)cc1OC (centres undefined) | 259 | 1 | -2 | 18 | 22* | 0 | -2
COc1cccc(-c2nnc3n2N=C(c2cc(OC)ccc2OC)CS3)c1 | 641 | 6 | 5 | 18 | 8.0* | x | -4
Cc1cc(C)c2c3c(c(-c4ccccc4)n2n1)c(=O)n(C)c(=O)n3C | x | x | 0 | -1 | x | 0 | x
CC(C)(C)c1ccc(OCCCC(=O)NNC(=O)c2ccccc2O)cc1 | 168 | 0 | 3 | -7 | -5 | 0 | x
O=C(Cc1ccc(NC(=O)C2CCN(C(=O)C3CCC3)CC2)cc1)Nc1cccc(C(=O)N2CCCC2)c1 | x | x | -4 | -6 | x | 0 | x
Cc1ccc(N(C(=O)c2snc(C(N)=O)c2N)C(C(=O)NCC2CCCO2)c2ccc(C)o2)c(C)c1 (centres undefined) | 434 | 2 | -6 | 21 | 17* | 0 | -6
O=C(COc1ccccc1)NNc1c2ccccc2nc2ccccc12 | 395 | 14 | -2 | -15 | -2 | x | x
COC(=O)c1ccc(COc2ccc(/C=C(\C#N)c3nc4ccccc4[nH]3)cc2OC)o1 | 216 | 10 | -2 | -3 | -5 | x | x
O=C(Nc1cc([N+](=O)[O-])ccc1N1CCCC1)c1ccccc1 | 368 | 2 | 7 | -12 | -2 | 0 | x
CCN(CC)Cc1c(C(=O)N/N=C/c2ccc(C)o2)nnn1-c1nonc1N | 354 | 0 | -4 | 25 | 0.0* | x | 4
O=[N+]([O-])c1ccc(/C=N/Nc2ncccc2[N+](=O)[O-])s1 | 929 | 2 | 8 | -2 | -3 | 0 | x
COc1ccc(S(=O)(=O)Cc2ccc(C(=O)NCCc3cc(OC)ccc3OC)o2)cc1 | 96 | 2 | 6 | 8 | 7.5* | 0 | 1
CCN(C(=O)c1cc2c(=O)n3ccccc3nc2s1)C1CCCCC1 | 159 | 0 | 2 | -8 | 6.9* | 0 | -4
C[C@@H]1CN([C@@H](C)CO)C(=O)Cc2cc(NC(=O)CCC(F)(F)F)ccc2O[C@@H]1CN(C)C(=O)Nc1ccc(F)cc1 | x | x | x | x | x | 0 | x
SMILES | T cell HTS | NTR1 agonist | V-ATPase pH | Arr AP2 block | MIN6 prolif-1 | Xi reactivation | MIN6 prolif-2
COCCn1c(SCC(=O)c2ccccc2)nc2ccccc2c1=O | 220 | 2 | -4 | 37 | 7.8* | 0 | -6
CN1C(=O)c2cc(NC(=O)Cc3ccccc3)ccc2OC[C@@H]2O[C@@H](CC(=O)NCC3CC3)CC[C@H]21 | x | x | x | x | x | 0 | x
O=C(c1ccsc1)N1CCCC(Nc2cccc(F)c2)C1 (centres undefined) | 272 | -1 | 5 | -6 | 12* | 0 | -2
COc1ccc(NC(=O)CN(C)C(=O)CN2C(=O)NC3(CCCC3)C2=O)cc1 | 336 | 1 | -4 | -16 | 16* | 0 | -2
C[C@@H](O)C1NC(=O)[C@H](CCCCN)NC(=O)c2cc([N+](=O)[O-])cc(F)c2NCCCC[C@@H](C(N)=O)NC1=O (some centres undefined) | 670 | -1 | -3 | 7 | 9.7* | x | -3
O=C1NC2(CCCCC2)C(=O)N1c1ccc(Cl)cc1 | 166 | 2 | -1 | 16 | 8.4* | 0 | 2
C=CCSc1nc2c(c(=O)[nH]c(=O)n2C)n1C/C=C(/C)Cl | 183 | 4 | -1 | -1 | 6.7* | x | 2
O=C(Cc1cccs1)N1CCN(S(=O)(=O)c2ccccc2)CC1 | 371 | -1 | -4 | 9 | 7.2* | 0 | -2
O=C(O)CCc1ccc(-c2ccc(Cl)cc2)n1CC(=O)O | 278 | 1 | -1 | 0 | 5.8* | x | 0
C=CCn1c(N2CCN(c3ccc(OC)cc3)CC2)nc2c1c(=O)n(C)c(=O)n2C | 164 | 1 | 0 | 2 | 8.3* | 0 | -3
CS(=O)(=O)N1[C@@H]2CN(CC(F)(F)F)C[C@H]1C2c1ccccc1 (some centres undefined) | x | x | x | x | x | 0 | x
FC(F)(F)c1ccc(-c2csc(-c3ccno3)n2)cc1 | 266 | 0 | -4 | 10 | -3 | 0 | x
CCc1ccc(NC(=O)C2=CC=CN3CCS(=O)(=O)N=C23)cc1 | 142 | -1 | -2 | -12 | 11* | 0 | -4
COc1ccc(S(=O)(=O)N(C)C[C@H]2Oc3c(NC(=O)Nc4ccc(C(F)(F)F)cc4)cccc3C(=O)N([C@@H](C)CO)C[C@H]2C)cc1 | x | x | x | x | x | -1 | x
COc1cc(Nc2nc3ccccc3n3nnnc23)cc(OC)c1OC | 734 | 4 | -7 | 10 | 10* | 0 | -6
